In ChEMBL document CHEMBL3797161, “Design, Synthesis, and Immunological Evaluation of Benzyloxyalkyl-Substituted 1,2,3-Triazolyl α-GalCer Analogues” (ACS Med Chem Lett, 2016):
Activity calls are given as the source filed them. No cut-off for these calls is given here.

Columns and labels:
[1] = Solubility of compound in DMSO at 10 to 1000 ng/ml; assay type: physicochemical
[2] = Cytotoxicity against Balb/c mouse splenocytes assessed as reduction in cell proliferation up to 1000 ng/ml after 48 hrs by MTT assay; assay type: cell-based; conditions: splenocyte
In short: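 Splenocytes from BALB/c mice were exposed to glycolipid at up to 1000 ng/mL for 48 h. Proliferation was read by MTT relative to untreated cells.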

Mus musculus [3] = organism: Mus musculus; test: Binding affinity to CD1D in Balb/c mouse splenocytes assessed as increase in IL-2 production at 10 to 1000 ng/ml after 48 hrs by sandwich ELISA; assay type: cell-based
In short: (§1)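 Splenocytes isolated from BALB/c mice were cultured in vitro with glycolipid (dissolved in DMSO) at 10, 100 or 1000 ng/mL for 48 h. IL-2, IL-4 and IFN-γ in the culture were measured by ELISA.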

T-cell = test: Binding affinity to CD1D in Balb/c mouse splenocytes assessed as T cell stimulation by measuring increase in cytokine expression after 48 hrs by sandwich ELISA; assay type: cell-based; in short: as §1
Mus musculus [4] = test: Stimulation of IFN-gamma production in Balb/c mouse at 1 ug, iv after 2 to 48 hrs by sandwich ELISA; assay type: functional, organism-based
In short: (§2)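 BALB/c mice received glycolipid intravenously, 1 μg per animal. IFN-γ and IL-4 expression was then measured in vivo.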

Mus musculus [5] = test: Stimulation of IL-4 production in Balb/c mouse at 1 ug, iv after 2 to 48 hrs by sandwich ELISA; assay type: functional, organism-based; in short: as §2
Mus musculus [6] = organism: Mus musculus; test: Binding affinity to CD1D in Balb/c mouse splenocytes assessed as increase in IL-4 production at 10 to 1000 ng/ml after 48 hrs by sandwich ELISA; assay type: cell-based; in short: as §1
Mus musculus [7] = organism: Mus musculus; test: Binding affinity to CD1D in Balb/c mouse splenocytes assessed as increase in IFN-gamma production at 10 to 1000 ng/ml after 48 hrs by sandwich ELISA; assay type: cell-based; in short: as §1
Mus musculus [8] = organism: Mus musculus; test: Binding affinity to CD1D in Balb/c mouse splenocytes assessed as increase in IL-4 production at 1000 ng/ml at 2 hrs by sandwich ELISA; assay type: cell-based
In short: (§3)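 For cytokine kinetics, BALB/c mouse splenocytes were treated in vitro with glycolipid at 1000 ng/mL. Culture supernatants were sampled at 2, 12 and 24 h, and IL-4 and IFN-γ were quantified.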

Mus musculus [9] = organism: Mus musculus; test: Binding affinity to CD1D in Balb/c mouse splenocytes assessed as increase in IL-4 production at 1000 ng/ml up to 24 hrs by sandwich ELISA; assay type: cell-based; in short: as §3
Mus musculus [10] = organism: Mus musculus; test: Binding affinity to CD1D in Balb/c mouse splenocytes assessed as increase in IFN-gamma production at 1000 ng/ml up to 12 hrs by sandwich ELISA; assay type: cell-based; in short: as §3
Mus musculus [11] = organism: Mus musculus; test: Binding affinity to CD1D in Balb/c mouse splenocytes assessed as increase in IFN-gamma production at 1000 ng/ml at 24 hrs by sandwich ELISA; assay type: cell-based; in short: as §3
[12] = target: T1, Antigen-presenting glycoprotein CD1d (Homo sapiens) (UniProt P15813); test: Binding affinity to CD1D (unknown origin) assessed as increase in IL-2 production at 100 ng/ml preincubated for 16 hrs followed by Valpha-14 Vbeta-8.2 DN3A4-1.2(1.2) iNKT hybridoma cells addition to compound-CD1D mixture measured after 16 hrs by sandwich ELISA
T1 sequence (whole entry): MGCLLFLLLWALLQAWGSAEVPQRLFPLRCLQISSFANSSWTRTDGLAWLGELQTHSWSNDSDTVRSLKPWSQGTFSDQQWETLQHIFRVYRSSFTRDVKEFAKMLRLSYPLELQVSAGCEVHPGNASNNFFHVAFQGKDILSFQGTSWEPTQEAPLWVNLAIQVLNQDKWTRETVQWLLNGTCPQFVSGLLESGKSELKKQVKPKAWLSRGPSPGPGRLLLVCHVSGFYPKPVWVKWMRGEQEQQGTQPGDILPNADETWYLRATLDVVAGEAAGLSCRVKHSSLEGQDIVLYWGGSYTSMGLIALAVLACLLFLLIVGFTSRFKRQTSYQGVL
In short: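 Glycolipid incubated with CD1d protein for 16 h, then exposed to Vα14 Vβ8.2 DN3A4–1.2 (1.2) iNKT hybridoma cells; IL-2 secreted into the medium quantified.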

Mus musculus [13] = organism: Mus musculus; test: Binding affinity to CD1D in Balb/c mouse splenocytes assessed as increase in IFN-gamma production at 1000 ng/ml after 48 hrs by sandwich ELISA; assay type: cell-based

| SMILES | solubility [1] | Activity [2] | Activity (Mus musculus [3]) | Activity (T-cell) | Activity (Mus musculus [4]) | Activity (Mus musculus [5]) | Activity (Mus musculus [6]) | Activity (Mus musculus [7]) | Activity (Mus musculus [8]) | Activity (Mus musculus [9]) | Activity (Mus musculus [10]) | Activity (Mus musculus [11]) | Activity [12] | Activity (Mus musculus [13]) |
| --- | --- | --- | --- | --- | --- | --- | --- | --- | --- | --- | --- | --- | --- | --- |
| CCCCCCCCCCCCCC[C@@H](O)[C@@H](O)[C@H](CO[C@H]1O[C@H](CO)[C@H](O)[C@H](O)[C@H]1O)n1cc(COCCCCCCCCOCc2ccccc2)nn1 | soluble | Non-toxic | Active | Dose-dependent effect | Active | Active |  |  |  |  |  |  |  |  |
| CCCCCCCCCCCCCC[C@@H](O)[C@@H](O)[C@H](CO[C@H]1O[C@H](CO)[C@H](O)[C@H](O)[C@H]1O)n1cc(COCCCCCCCCCCCCOCc2ccccc2)nn1 | soluble | Non-toxic | Active | Dose-dependent effect |  |  |  |  |  |  |  |  |  |  |
| CCCCCCCCCCCCCC[C@@H](O)[C@@H](O)[C@H](CO[C@H]1O[C@H](CO)[C@H](O)[C@H](O)[C@H]1O)n1cc(COCCCCOCc2ccccc2)nn1 | soluble | Non-toxic | Active | Dose-dependent effect |  |  |  |  |  |  |  |  |  |  |
| CCCCCCCCCCCCCC[C@@H](O)[C@@H](O)[C@H](CO[C@H]1O[C@H](CO)[C@H](O)[C@H](O)[C@H]1O)n1cc(COCCCCCCCCCCCCOCCCCOCc2ccccc2)nn1 | soluble | Non-toxic | Active | Dose-dependent effect | inactive | inactive | Active | Active | Active | inactive | inactive | Active | Active |  |
| CCCCCCCCCCCCCC[C@@H](O)[C@@H](O)[C@H](CO[C@H]1O[C@H](CO)[C@H](O)[C@H](O)[C@H]1O)n1cc(COCCCCCCCCCCCCOCCOCc2ccccc2)nn1 | soluble | Non-toxic | Active | Dose-dependent effect |  |  |  |  |  |  |  |  |  | Active |
| CCCCCCCCCCCCCCCCCCCCCCCCCC(=O)N[C@@H](CO[C@H]1O[C@H](CO)[C@H](O)[C@H](O)[C@H]1O)[C@H](O)[C@H](O)CCCCCCCCCCCCCC [RGI-7000] |  | Non-toxic | Active |  | Active | Active | Active | Active | Active | Active | Active | Active | Active |  |
| CCCCCCCCCCCCCC[C@@H](O)[C@@H](O)[C@H](CO[C@H]1O[C@H](CO)[C@H](O)[C@H](O)[C@H]1O)n1cc(COCCCCCCOCc2ccccc2)nn1 | soluble | Non-toxic | Active | Dose-dependent effect |  |  |  |  |  |  |  |  |  | Active |
| CCCCCCCCCCCCCC[C@@H](O)[C@@H](O)[C@H](CO[C@H]1O[C@H](CO)[C@H](O)[C@H](O)[C@H]1O)n1cc(COCCCCCCCCCCOCc2ccccc2)nn1 | soluble | Non-toxic | Active | Dose-dependent effect |  |  |  |  |  |  |  |  |  |  |
| CCCCCCCCCCCCCC[C@@H](O)[C@@H](O)[C@H](CO[C@H]1O[C@H](CO)[C@H](O)[C@H](O)[C@H]1O)n1cc(COCCCCCCCCCCCCOCCCCCCOCc2ccccc2)nn1 | soluble | Non-toxic | Active | Dose-dependent effect | inactive | inactive | Active | Active | Active | inactive | inactive | Active | Active |  |
| CCCCCCCCCCCCCC[C@@H](O)[C@@H](O)[C@H](CO[C@H]1O[C@H](CO)[C@H](O)[C@H](O)[C@H]1O)n1cc(COCCOCc2ccccc2)nn1 | soluble | Non-toxic | inactive | Dose-dependent effect |  |  |  |  |  |  |  |  |  |  |
